Where “and” joins values, the source holds several entries; their conditions need not be identical. Identical values can stand only once. Entries after “also recorded” stand apart in the source; their conditions may differ.
Experiments:
p300 HAT domain = assay: In vitro acetylation of MKP-1 docking domain peptides by p300; type: biochemical; conditions: recombinant p300 HAT domain, labelled acetyl-CoA, 30°C 10 min, autoradiography
RAW macrophages = assay: Cytotoxicity of MAPK inhibitors; type: cell-based, mouse; conditions: unpublished data
NOS2 = NOS2 protein levels by immunoblot in RAW cells; type: cell-based, mouse; conditions: macrophages, TLR agonist 16 h
How it was run: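 RAW 264.7 cells were handled in two ways. For agonist response, cells were exposed to the TLR agonists PGN, poly(I:C), LPS or E. coli for 16 h, with or without TSA. For TSA dose-response, cells were pretreated with increasing TSA for 1 h, then given LPS 100 ng/ml for 6 h, with ERα as the blot control. In both, lysates were immunoblotted for NOS2.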

HEK293 cells = assay: Acetylation of HA-MKP-1 in HEK293 cells; type: cell-based; conditions: IP acetyl-lysine, blot HA
MKP-1 catalytic = type: biochemical; conditions: OMFP, A 477 nm, 30°C, 0–40 min, n = 2 ± SD
How it was run: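 Recombinant MKP-1 (0.66 μg) was acetylated or not with recombinant p300 HAT (2.5 μg) and 5 μl of 1 mM acetyl-CoA stock for 30 min at 30°C. Recombinant p38 (2 μg) or control was added for 1 h at 30°C. The substrate 3-O-methylfluorescein phosphate was then added and A477 nm monitored at 30°C. n = 2, ± SD.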

TNF-α = assay: LPS-induced TNF-α RNA in MKP-1 KO MEFs rescued with MKP-1; type: cell-based, mouse; conditions: 4-HT, then LPS and TSA 1 h; RT-PCR
phospho-p38 = assay: Dephosphorylation of recombinant phospho-p38 by recombinant MKP-1; type: biochemical; conditions: for dephosphorylation of phospho-p38, without p300: recombinant MKP-1, immunoblot; for dephosphorylation of phospho-p38, effect of adding p300: recombinant MKP-1 acetylated with p300, immunoblot
How it was run: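 Recombinant His-MKP-1 made from pRSET-His-MKP-1 by in vitro transcription and translation. It was incubated with recombinant p300 and cold acetyl-CoA, or with control. It was then incubated with recombinant phospho-p38, and remaining phospho-p38 was detected by immunoblotting.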

p38 = assay: Phospho-p38 in MKP-1 KO MEFs rescued with MKP-1; type: cell-based, mouse; conditions: 4-HT, then LPS and TSA 1 h
How it was run: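 MKP-1−/− fibroblasts were immortalized with SV40 T-antigen and transfected with MKP-1(WT)-ERα or MKP-1(K57R)-ERα. Expression was induced with 200 nM 4-hydroxytamoxifen, then cells were treated with LPS and TSA for 1 h. Lysates were immunoblotted for phospho-p38, total p38 and the ER tag.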

RFSTIVRRRARGAMGLEHIVPNAELRGRLLA [MKP-1(47–76)(K57R)]
acetylation of peptide by p300 (p300 HAT domain): p300 cannot acetylate MKP-1(47–76)(K57R)

C[S+]([O-])c1ccc(-c2nc(-c3ccncc3)c(-c3ccc(F)cc3)[nH]2)cc1 (centres unmarked) [SB203580]
cytotoxicity (RAW macrophages): not cytotoxic

Oc1c2ccccc2c2c3c(cccc13)N=N2 [SP600125]
cytotoxicity (RAW macrophages): not cytotoxic

N#CC(=C(/N)Sc1ccccc1N)/C(C#N)=C(/N)Sc1ccccc1N [U0126]
cytotoxicity (RAW macrophages): not cytotoxic

peptidoglycan
NOS2 expression, activation by TLR agonist alone (NOS2): can activate NOS2 expression in macrophages

RFSTIVRRRAKGAMGLEHIVPNAELRGRLLA [MKP-1(47–76)(WT)]
acetylation of peptide by p300 (p300 HAT domain): p300 acetylates MKP-1(47–76)

B1: HA-MKP-1(K57R) (protein, UniProt P28562 1-367, looked up, variant K57R)
Dual specificity protein …: MVMEVGTLDAGGLRALLGERAAQCLLLDCRSFFAFNAGHIAGSVNVRFSTIVRRRARGAMGLEHIVPNAELRGRLLAGAYHAVVLLDERSAALDGAKRDGTLALAAGALCREARAAQVFFLKGGYEAFSASCPELCSKQSTPMGLSLPLSTSVPDSAESGCSSCSTPLYDQGGPVEILPFLYLGSAYHASRKDMLDALGITALINVSANCPNHFEGHYQYKSIPVEDNHKADISSWFNEAIDFIDSIKNAGGRVFVHCQAGISRSATICLAYLMRTNRVKLDEAFEFVKQRRSIISPNFSFMGQLLQFESQVLAPHCSAEAGSPAMAVLDRGTSTTTVFNFPVSIPVHSTNSALSYLQSPITTSPSC
modifications: HA tag
acetylation of HA-MKP-1 in cells in response to LPS and TSA (HEK293 cells): MKP-1(K57R) is not

B2: MKP-1: Recombinant MKP-1, acetylated or not with p300 and acetyl-CoA (protein, UniProt P28562 1-367, looked up)
Dual specificity protein …: MVMEVGTLDAGGLRALLGERAAQCLLLDCRSFFAFNAGHIAGSVNVRFSTIVRRRAKGAMGLEHIVPNAELRGRLLAGAYHAVVLLDERSAALDGAKRDGTLALAAGALCREARAAQVFFLKGGYEAFSASCPELCSKQSTPMGLSLPLSTSVPDSAESGCSSCSTPLYDQGGPVEILPFLYLGSAYHASRKDMLDALGITALINVSANCPNHFEGHYQYKSIPVEDNHKADISSWFNEAIDFIDSIKNAGGRVFVHCQAGISRSATICLAYLMRTNRVKLDEAFEFVKQRRSIISPNFSFMGQLLQFESQVLAPHCSAEAGSPAMAVLDRGTSTTTVFNFPVSIPVHSTNSALSYLQSPITTSPSC
modifications: optionally acetylated
phosphatase activity, effect of recombinant p38 (MKP-1 catalytic): increases the phosphatase activity of MKP-1
increase of phosphatase activity by acetylation in the presence of p38 (MKP-1 catalytic; p300 and acetyl-CoA 30 min at 30°C, then p38 1 h at 30°C): ~125% and > 100%
phosphatase activity, effect of acetylation without p38 (MKP-1 catalytic; p300 and acetyl-CoA): negligible effect on phosphatase activity; also recorded: does not affect phosphatase activity of the enzyme alone

B3: MKP-1(K57R) (protein, UniProt P28562 1-367, looked up, variant K57R)
Dual specificity protein …: MVMEVGTLDAGGLRALLGERAAQCLLLDCRSFFAFNAGHIAGSVNVRFSTIVRRRARGAMGLEHIVPNAELRGRLLAGAYHAVVLLDERSAALDGAKRDGTLALAAGALCREARAAQVFFLKGGYEAFSASCPELCSKQSTPMGLSLPLSTSVPDSAESGCSSCSTPLYDQGGPVEILPFLYLGSAYHASRKDMLDALGITALINVSANCPNHFEGHYQYKSIPVEDNHKADISSWFNEAIDFIDSIKNAGGRVFVHCQAGISRSATICLAYLMRTNRVKLDEAFEFVKQRRSIISPNFSFMGQLLQFESQVLAPHCSAEAGSPAMAVLDRGTSTTTVFNFPVSIPVHSTNSALSYLQSPITTSPSC
effect of TSA on LPS-induced TNF-α in MKP-1 KO MEFs after ectopic expression (TNF-α): not with MKP-1(K57R)
dephosphorylation of phospho-p38, without p300 (phospho-p38): can decrease the phosphorylation of p38
dephosphorylation of phospho-p38, effect of adding p300 (phospho-p38): no further effect on MKP-1 dephosphorylation of p38
effect of TSA on phospho-p38 in MKP-1 KO MEFs after ectopic expression (p38): cannot restore the effects of TSA upon phospho-p38

B4: MKP-1(WT): recombinant or ectopically expressed wild-type MKP-1 (protein)
chain: MVMEVGILDAGGLRALLREGAAQCLLLDCRSFFAFNAGHIAGSVNVRFSTIVRRRAKGAMGLEHIVPNAELRGRLLAGAYHAVVLLDERSASLDGAKRDGTLALAAGALCREARSTQVFFLQGGYEAFSASCPELCSKQSTPTGLSLPLSTSVPDSAESGCSSCSTPLYDQGGPVEILSFLYLGSAYHASRKDMLDALGITALINVSANCPNHFEGHYQYKSIPVEDNHKADISSWFNEAIDFIDSIKDAGGRVFVHCQAGISRSATICLAYLMRTNRVKLDEAFEFVKQRRSIISPNFSFMGQLLQFESQVLAPHCSAEAGSPAMAVLDRGTSTTTVFNFPVSIPVHPTNSALNYLKSPITTSPSC
modifications: left off: ERα ligand-binding domain, end not stated, kept
dephosphorylation of phospho-p38, without p300 (phospho-p38): reduces phosphorylation of p38
dephosphorylation of phospho-p38, effect of adding p300 (phospho-p38): further decrease in phosphorylation of p38
effect of TSA on phospho-p38 in MKP-1 KO MEFs after ectopic expression (p38): restores the ability of TSA to decrease phospho-p38 levels

— paper PMC2413043 (The Journal of Experimental Medicine, 2008)
